The nature of data set [1]: The amount of unchanged tracer in baboon plasma was determined 30 min after injection of the carbon-11 labeled compound. It counts as ADME, cell-free. The settings on record: papio hamadryas, read-out: Unchanged tracer. Put shortly:
(§1)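 Arterial plasma was sampled at 1, 10, 30 and 60 min after tracer injection in the baboon. Unchanged [N-11C-methyl]-4-fluorodeprenyl was measured by HPLC on a C18 Spherisorb 5 ODS column (250 × 4.6 mm). Mobile phase was methanol–0.05 N ammonium formate (70–30%) at 1 mL/min, with UV at 254 nm. Results are given as percent unchanged tracer.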

A short description of data set [2]: The amount of unchanged tracer in baboon plasma was determined 10 min after injection of the carbon-11 labeled compound. It counts as ADME, cell-free. The settings on record: papio hamadryas, read-out: Unchanged tracer. In short, it runs like this: as §1
Data set [3] can be described thus: Peak plasma radioactivity for the carbon-11 labeled compound was determined at 1.5 min after injection in baboon; (Range = 0.08-0.11). It counts as ADME, cell-free. Particulars: papio hamadryas, 0.025 h.
Data set [4] is described as follows: The absolute striatal uptake of the carbon-11 labeled compound at 60 min was determined in baboon. It is filed as ADME. The settings on record: papio hamadryas, 1 h. Put shortly:
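PET in one young adult female baboon (Papio anubis, 12.6 kg). Anaesthesia was ketamine (10 mg/kg), then isoflurane/nitrous oxide maintenance. The same animal was used for three experiments, at least two weeks apart.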

The nature of data set [5]: The amount of unchanged tracer in baboon plasma was determined 1 min after injection of the carbon-11 labeled compound. It counts as ADME, cell-free. The settings on record: papio hamadryas, read-out: Unchanged tracer. Put shortly: as §1
The nature of data set [6]: Peak plasma radioactivity for the carbon-11 labeled compound was determined at 0.5 min after injection in baboon; (Range = 0.08-0.11). It counts as ADME, cell-free. Particulars: papio hamadryas.
A short description of data set [7]: The amount of unchanged tracer in baboon plasma was determined 60 min after injection of the carbon-11 labeled compound. It counts as ADME, cell-free. Particulars: papio hamadryas, read-out: Unchanged tracer. In short, it runs like this: as §1
The target in a further data set is T1, Monoamine oxidase (Homo sapiens, UniProt P21397+P27338).
T1 sequence (P21397 whole entry): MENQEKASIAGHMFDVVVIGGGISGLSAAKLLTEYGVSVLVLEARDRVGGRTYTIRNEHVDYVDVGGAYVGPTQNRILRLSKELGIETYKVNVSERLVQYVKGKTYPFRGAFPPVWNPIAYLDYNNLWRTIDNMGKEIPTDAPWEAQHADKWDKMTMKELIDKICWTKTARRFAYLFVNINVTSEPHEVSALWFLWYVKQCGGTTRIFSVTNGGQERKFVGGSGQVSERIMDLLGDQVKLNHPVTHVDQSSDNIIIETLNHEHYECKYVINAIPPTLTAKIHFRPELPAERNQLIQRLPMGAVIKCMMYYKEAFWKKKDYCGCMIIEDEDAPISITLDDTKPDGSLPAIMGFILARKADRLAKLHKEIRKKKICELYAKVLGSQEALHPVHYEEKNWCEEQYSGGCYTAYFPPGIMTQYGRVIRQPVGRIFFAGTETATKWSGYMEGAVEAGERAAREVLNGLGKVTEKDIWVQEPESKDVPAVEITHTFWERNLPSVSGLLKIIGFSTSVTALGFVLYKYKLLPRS
T1 sequence (P27338 whole entry): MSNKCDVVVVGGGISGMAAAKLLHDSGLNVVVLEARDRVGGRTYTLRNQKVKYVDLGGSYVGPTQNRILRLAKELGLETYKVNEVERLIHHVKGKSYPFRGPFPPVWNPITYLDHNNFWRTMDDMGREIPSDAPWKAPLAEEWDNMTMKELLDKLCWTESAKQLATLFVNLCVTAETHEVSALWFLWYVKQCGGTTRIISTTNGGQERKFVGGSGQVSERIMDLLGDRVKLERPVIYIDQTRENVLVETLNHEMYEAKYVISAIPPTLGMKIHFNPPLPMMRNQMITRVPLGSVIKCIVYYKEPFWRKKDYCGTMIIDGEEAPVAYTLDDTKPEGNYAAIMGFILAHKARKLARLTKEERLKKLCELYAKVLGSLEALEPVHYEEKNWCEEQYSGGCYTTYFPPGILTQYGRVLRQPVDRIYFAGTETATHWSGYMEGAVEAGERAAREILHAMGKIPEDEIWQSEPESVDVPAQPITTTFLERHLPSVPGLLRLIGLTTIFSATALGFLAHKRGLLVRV
Briefly: In vitro inhibitory activity against Monoamine oxidase in baboon brain was determined. It counts as tissue-based, Papio hamadryas. Particulars: target entry is the homologue from another species.

SMILES strings stand for the structures.

On to `C#CCN([11CH3])[C@H](C)Cc1ccc(F)cc1`, for which the remaining at 0.5 h in data set [1] amounted to 20%. In addition, the remaining at 10 min in data set [2] was 50%. Besides, the “Peak radioactivity in blood” value turned out to be 0.01 % injected dose cm**-3 in data set [3] and 0.11 % injected dose cm**-3 in data set [6]. Moreover, the “% injected dose/cm3” value in data set [4] is recorded as 0.053%. For the same compound, the remaining at 1 min in data set [5] turned out to be 96%. Also, the remaining at 1 h in data set [7] worked out at 14%.
For the compound `C#CCN(C)[C@H](C)Cc1ccc(F)cc1`, the IC50 (commonly the concentration at which inhibition is half-maximal) on Monoamine oxidase is 41.7 nM.
With `C#CCN(C)[C@@H](C)Cc1ccc(F)cc1`, in data set [1], the remaining at 0.5 h was 30%. Besides, the remaining at 10 min in data set [2] worked out at 61%. For the same compound, the “Peak radioactivity in blood” value in data set [3] is listed as 0.01 % injected dose cm**-3; in data set [6] it was 0.11 % injected dose cm**-3. The “% injected dose/cm3” value in data set [4] turned out to be 0.021%. The remaining at 1 min in data set [5] is 98%. The remaining at 1 h in data set [7] amounted to 22%.
As to `C#CCN(C)C(C)Cc1ccc(F)cc1` (stereo not drawn), the remaining at 0.5 h in data set [1] turned out to be 16%. For the same compound, in data set [2], the remaining at 10 min amounted to 43%. For the same compound, the “Peak radioactivity in blood” value in data set [3] came to 0.01 % injected dose cm**-3; in data set [6], 0.11 % injected dose cm**-3. The Uptake in data set [4] was determined as 0.041 % injected dose cm**-3. The remaining at 1 min in data set [5] was determined as 96%. Further, the remaining at 1 h in data set [7] was 15%.
Regarding `C#CCN(C)[C@H](C)Cc1ccccc1` [SELEGILINE], in data set [4], the Uptake was determined as 0.057%.

Values taken from ChEMBL document CHEMBL1124851, “Synthesis of (R)-(-)- and (S)-(+)-4-fluorodeprenyl and (R)-(-)- and (S)-(+)-[N-11C-methyl]-4-fluorodeprenyl and positron emission tomography studies in baboon brain” (J Med Chem, 1990).
